Active and inactive are the calls of the source. The calls are words filed in the database; no cut-off is given here.
How the values were obtained:
[1] = test system: Trypanosoma brucei brucei; assay: Antitrypanosomal activity against Trypanosoma brucei brucei Lister 427 bloodstream forms incubated for 48 hrs by alamar blue assay; format: functional, organism-based; conditions: Lister 427, 48 h
[2] = Selectivity index, ratio of IC50 for HEK293 cells to IC50 for Trypanosoma brucei brucei Lister 427 bloodstream forms; format: toxicity, cell-based; conditions: human, read-out: Ratio IC50
HEK293 = assay: Cytotoxicity against HEK293 cells assessed as growth inhibition after 72 hrs by alamar blue viability assay; format: cell-based; conditions: Homo sapiens, HEK293, 72 h
Procedure, shortened: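 HEK 293 cells kept in DMEM + 10% FBS at 37 °C, 5% CO2, harvested at 80% confluence, 2000 cells/well, equilibrated overnight. Serial compound dilutions for 72 h; puromycin positive control, 0.4% DMSO negative. […] Two experiments, duplicate points.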

[3] = Drug uptake in Trypanosoma brucei brucei Lister 427 bloodstream forms nucleus at 50 uM after 2 hrs by FITC/DsRed staining based fluorescence microscopic analysis; format: ADME
Procedure, shortened: (§1)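 Parasites at 1 × 10^7 cells/mL exposed to 50 μM compound for 2 h at 37 °C, humidified 5% CO2. Washed in PBS, mixed 1:1 with 2% w/v low-melting agarose and spread under a coverslip for fluorescence microscopy.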

[4] = test system: Trypanosoma brucei brucei; assay: Binding affinity to kinetoplast DNA in Trypanosoma brucei brucei Lister 427 bloodstream forms at 50 uM after 2 hrs by FITC/DsRed staining based fluorescence microscopic analysis; procedure, shortened: as §1

| Structure (SMILES) | selectivity ratio [2] | IC50 (HEK293) [µM] | also measured |
| --- | --- | --- | --- |
| Cn1cc(NC(=O)c2cc(NC(=O)c3cc(NC=O)cn3C)cn2C)cc1C(=O)NCCN1CCOCC1 | – | – | IC50 [1]: 48 µM |
| Cn1cc(NC(=O)c2cc(NC(=O)c3ccc(/C=C/c4ccc5nsnc5c4)cc3)cn2C)cc1C(=O)NCCN1CCOCC1 | > 2740 | > 20 | – |
| CC(C)CCc1sc(NC(=O)c2cc(NC(=O)c3cc(/C=C/c4ccc([N+](=O)[O-])cc4)cn3C)cn2C)nc1C(=O)NCCN1CCOCC1 | > 1850 | – | – |
| CN(C)c1ccc(/C=C/c2ccc(C(=O)Nc3cc(C(=O)Nc4cc(C(=O)NCCN5CCOCC5)n(C)c4)n(C)c3)cn2)cc1 | – | – | Drug uptake [3]: Active; Activity [4]: Active |
| CC(C)CCc1sc(NC(=O)c2cc(NC(=O)c3ccc(/C=C/c4ccc5ccccc5c4)cc3)cn2C)nc1C(=O)NCCN1CCOCC1 | > 500 | > 20 | – |
| Cn1cc(NC(=O)c2cc(NC(=O)c3cc(NC(=O)c4cc5ccccc5cn4)cn3C)cn2C)cc1C(=O)NCCCN1CCOCC1 | > 2940 | > 20 | – |
| COc1cccc(C(=N)Nc2cc(C(=O)Nc3cc(C(=O)Nc4nc(C(=O)NCCN5CCOCC5)c(C(C)C)s4)n(C)c3)n(C)c2)c1 | – | – | IC50 [1]: > 75 µM |
| Cn1cc(NC(=O)c2cc(NC(=O)c3ccc(/C=C/c4ccc5nonc5c4)cc3)cn2C)cc1C(=O)NCCN1CCOCC1 | > 1050 | > 20 | – |
